We go through 2 compounds from ChEMBL document CHEMBL1799920, “Total synthesis and pharmacological characterization of solomonsterol A, a potent marine pregnane-X-receptor agonist endowed with anti-inflammatory activity” (J Med Chem, 2011).

Test [1] has as its system Mus musculus. Briefly: Antiinflammatory activity against trinitrobenzenesulfonic acid-induced colitis in human PXR expressing transgenic C57/BL6 mouse assessed as increase in IL-10 protein level in colon at 10 mg/kg, po qd after 5 days by ELISA. It is filed as functional, organism-based. Details: dose 10 mg/kg. To be noted: C57Bl/6. The essentials: (§1)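 TNFα and IL-10 were measured by ELISA in colon homogenates (T-PER lysis, 10,000g for 15 min at 4 °C) from TNBS-colitic hPXR mice. Mice were dosed orally at 10 mg/kg once daily in DMSO/1% methylcellulose, starting 3 days before intrarectal TNBS (0.5 mg/mouse). Values were normalized to protein; mean ± SE, 6–7 mice/group.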

The test system of the next test is THP-1. Briefly: Inhibition of NF-kappaB p65 DNA binding activity in LPS-stimulated human THP1 cells at 10 uM after 3 hrs by electrophoretic mobility shift assay. Format: cell-based. The essentials: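 THP-1 cells were pretreated with compound (10 μM) or vehicle for 3 h, then LPS 1 μg/mL was added for 20 h. Nuclear extracts were incubated with biotinylated NF-κB probe for 20 min at room temperature, run on a 6% native gel and detected by chemiluminescence. Specificity was checked by cold-probe competition and p65 antibody supershift. Three independent experiments.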
For orientation: In EMSA bound probe runs differently from free probe, usually more slowly.

Test [2] relates to Mus musculus. The experiment in a line: Antiinflammatory activity against trinitrobenzenesulfonic acid-induced colitis in human PXR expressing transgenic C57/BL6 mouse assessed as decrease in cellular infiltrate in colon at 10 mg/kg, po qd administered 3 days before TNBS challenge measured after 7 days. Format: functional, organism-based. Details: dose 10 mg/kg. Conditions: C57Bl/6. The essentials:
(§2)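 TNBS colitis in male hPXR mice (human PXR on mouse PXR-null background). After a 16 h fast and light ketamine/xylazine i.p. anesthesia, mice received TNBS 0.5 mg/mouse in 50% ethanol intrarectally by catheter. Dosing was 10 mg/kg orally once daily, dissolved in DMSO and diluted in 1% methylcellulose, starting 3 days before TNBS. Colons were taken 4 days after TNBS and stained with H&E. n = 6–7.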

Test [3] relates to Mus musculus. The experiment in a line: Antiinflammatory activity against trinitrobenzenesulfonic acid-induced colitis in human PXR expressing transgenic C57/BL6 mouse assessed as decrease in appearance of epithelial erosions in colon at 10 mg/kg, po qd administered 3 days before TNBS challenge measured after 7 days by haematoxylin/eosin staining. It is filed as functional, organism-based. Details: dose 10 mg/kg. To be noted: C57Bl/6. Put shortly: as §2

Test [4] concerns Mus musculus. Briefly: Antiinflammatory activity against trinitrobenzenesulfonic acid-induced colitis in human PXR expressing transgenic C57/BL6 mouse assessed as decrease in colonic myeloperoxidase activity at 10 mg/kg, po qd after 5 days using trimethylbenzidine as substrate by spectrophotometry. Format: functional, organism-based. Details: dose 10 mg/kg. Conditions: C57Bl/6. Put shortly:
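Colon myeloperoxidase from TNBS-colitic hPXR mice given oral 10 mg/kg daily. Colon was lysed in T-PER and minced, then centrifuged at 10,000g for 15 min at 4 °C. After two freeze/thaw cycles, MPO in the homogenate was measured spectrophotometrically with TMB substrate and normalized to protein. Mean ± SE, 6–7 mice/group.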

Test [5] concerns Mus musculus. Briefly: Antiinflammatory activity against trinitrobenzenesulfonic acid-induced colitis in human PXR expressing transgenic C57/BL6 mouse assessed as decrease in TNF-alpha protein level in colon at 10 mg/kg, po qd after 5 days by ELISA. Details: dose 10 mg/kg. To be noted: C57Bl/6. It is filed as functional, organism-based. The essentials:
as §1
On the technique in general: In an ELISA, binding on a coated surface is turned into a signal by an enzyme label.

The subject of test [6] is Mus musculus. The experiment in a line: Antiinflammatory activity against trinitrobenzenesulfonic acid-induced colitis in human PXR expressing transgenic C57/BL6 mouse assessed as decrease in IL-12p70 protein level in colon at 10 mg/kg, po qd after 5 days. Format: functional, organism-based. Details: dose 10 mg/kg. Conditions: C57Bl/6.
Test [7] deals with Mus musculus. The experiment in a line: Antiinflammatory activity against trinitrobenzenesulfonic acid-induced colitis in human PXR expressing transgenic C57/BL6 mouse assessed as decrease in MIP-1alpha protein level in colon at 10 mg/kg, po qd after 5 days. Format: functional, organism-based. Details: dose 10 mg/kg. Conditions: C57Bl/6.
For test [8], the target named is T1, Nuclear receptor subfamily 1 group I member 2 (Homo sapiens, UniProt O75469).
T1 sequence (O75469 whole entry): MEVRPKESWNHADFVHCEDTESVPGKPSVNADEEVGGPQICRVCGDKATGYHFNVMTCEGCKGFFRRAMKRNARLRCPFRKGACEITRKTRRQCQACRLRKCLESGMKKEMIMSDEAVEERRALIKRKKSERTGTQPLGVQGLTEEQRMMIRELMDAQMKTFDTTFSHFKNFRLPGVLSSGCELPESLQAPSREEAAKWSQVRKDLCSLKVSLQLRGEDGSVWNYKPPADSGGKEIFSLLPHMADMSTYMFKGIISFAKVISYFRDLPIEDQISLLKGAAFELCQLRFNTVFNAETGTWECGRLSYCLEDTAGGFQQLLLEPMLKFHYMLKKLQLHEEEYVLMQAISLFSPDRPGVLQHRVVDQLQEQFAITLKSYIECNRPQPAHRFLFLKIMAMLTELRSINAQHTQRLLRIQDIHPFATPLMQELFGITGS
The experiment in a line: Transactivation of human PXR expressed in HepG2 cells after 18 hrs by luciferase reporter gene assay. It is filed as cell-based. Put shortly: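 HepG2 cells were transiently transfected with pSG5-PXR, pSG5-RXR, pCMV-βgal and a CYP3A4-promoter luciferase reporter. 48 h after transfection, cells were stimulated for 18 h at 0.1, 1 and 10 μM. Luciferase was normalised to β-galactosidase; n = 4. Relative EC50 from n = 3.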

The subject of test [9] is Mus musculus. The experiment in a line: Antiinflammatory activity against trinitrobenzenesulfonic acid-induced colitis in human PXR expressing transgenic C57/BL6 mouse assessed as decrease in edema of colon at 10 mg/kg, ip qd administered 3 days before TNBS challenge measured after 7 days. It is filed as functional, organism-based. Details: dose 10 mg/kg. To be noted: C57Bl/6. The essentials:
(§3)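 Male hPXR mice (human PXR on mouse PXR-null background). Fasted 16 h and lightly anaesthetised with ketamine/xylazine, then given TNBS 0.5 mg/mouse in 50% ethanol intrarectally in 150 μL. Drug was dissolved in DMSO, diluted in 1% methylcellulose and given i.p. once daily for 3 days before TNBS. Vehicle controls received methylcellulose. Mice were sacrificed 4 days after TNBS; n = 6–7 per group.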

Test [10] relates to Mus musculus. The experiment in a line: Antiinflammatory activity against trinitrobenzenesulfonic acid-induced colitis in human PXR expressing transgenic C57/BL6 mouse assessed as decrease in evidence of mucosal hemorrhage in colon at 10 mg/kg, ip qd administered 3 days before TNBS challenge measured after 7 days. To be noted: C57Bl/6. Format: functional, organism-based. Details: dose 10 mg/kg. The essentials:
as §3

Test [11] relates to Mus musculus. The experiment in a line: Antiinflammatory activity against trinitrobenzenesulfonic acid-induced colitis in human PXR expressing transgenic C57/BL6 mouse assessed as decrease in cellular infiltrate in colon at 10 mg/kg, ip qd administered 3 days before TNBS challenge measured after 7 days. Format: functional, organism-based. Details: dose 10 mg/kg. To be noted: C57Bl/6. The essentials: as §3

Test [12] has as its system Mus musculus. The experiment in a line: Antiinflammatory activity against trinitrobenzenesulfonic acid-induced colitis in human PXR expressing transgenic C57/BL6 mouse assessed as decrease in IL-12p70 protein level in colon at 10 mg/kg, ip qd after 5 days. Format: functional, organism-based. Details: dose 10 mg/kg. To be noted: C57Bl/6.
Test [13] deals with Mus musculus. Briefly: Antiinflammatory activity against trinitrobenzenesulfonic acid-induced colitis in human PXR expressing transgenic C57/BL6 mouse assessed as decrease in MIP-1alpha protein level in colon at 10 mg/kg, ip qd after 5 days. Format: functional, organism-based. To be noted: C57Bl/6. Details: dose 10 mg/kg.
Test [14] relates to Mus musculus. Briefly: Antiinflammatory activity against trinitrobenzenesulfonic acid-induced colitis in human PXR expressing transgenic C57/BL6 mouse assessed as decrease in goblet cells in colon at 10 mg/kg, ip administered on day 1 after TNBS challenge measured after 5 days by microscopically. It is filed as functional, organism-based. Details: dose 10 mg/kg. To be noted: C57Bl/6. Put shortly:
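Therapeutic protocol in male hPXR mice. Colitis was induced with intrarectal TNBS 0.5 mg/mouse in 50% ethanol after a 16 h fast and light ketamine/xylazine anaesthesia. Drug at 10 mg/kg was given once daily from day 1 after TNBS. Mice were sacrificed 5 days after TNBS; n = 4–6 per group.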

Calls of active or inactive are those of the source. The calls are words filed in the database; no cut-off is given here.

What is called EC50 is the concentration at which the effect is half-maximal. `CO[C@H]1/C=C/O[C@@]2(C)Oc3c(C)c(O)c4c(O)c(c5c(nc6cc(C)ccn65)c4c3C2=O)NC(=O)/C(C)=C\C=C\[C@H](C)[C@H](O)[C@@H](C)[C@@H](O)[C@@H](C)[C@H](OC(C)=O)[C@@H]1C` [RIFAXIMIN]: the outcome with Mus musculus [1], with THP-1, in the test with Mus musculus [2], with Mus musculus [3], in the test on Mus musculus [4] and in the test on Mus musculus [5] was Active. Besides, the outcome in the test on Mus musculus [6] and in the test on Mus musculus [7] was Active. Further, in test [8], the EC50 was determined as 2.2 µM.

Turning to `C[C@H](CCCOS(=O)(=O)O)[C@H]1CC[C@H]2[C@@H]3CC[C@H]4C[C@H](OS(=O)(=O)O)[C@@H](OS(=O)(=O)O)C[C@]4(C)[C@H]3CC[C@]12C` [SOLOMONSTEROL A], the outcome with Mus musculus [9], in the test with Mus musculus [10], with Mus musculus [11], with Mus musculus [12], with Mus musculus [13] and with THP-1 was Active. The result in the test on Mus musculus [14] was Active. Also, in test [8], the response was half-maximal at 5.2 µM (EC50).
